The source made the active and inactive calls. The rule behind the calls is not given here.
How the values were obtained:
Mus musculus [1] = assay: Antidepressant activity in Kunming mouse assessed as decrease in immobility time at 40 mg/kg, po by tail suspension test; format: functional, organism-based; design: dose 40 mg/kg
Mus musculus [2] = assay: Antidepressant activity in Kunming mouse assessed as decrease in immobility time at 40 mg/kg, po by forced swimming test; format: functional, organism-based; design: dose 40 mg/kg
[3] = target: 5-hydroxytryptamine receptor 2A (Rattus norvegicus, UniProt P14842); assay: Displacement of [3H]-ketanserin from rat cerebral cortex 5-HT2A receptor after 30 mins by liquid scintillation counting; format: tissue-based
Summary of the method: (§1)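 Competition binding on rat cerebral cortex homogenates. 5-HT1A was labelled with [3H]-8-hydroxy-2-(di-n-propylamino)tetralin and 5-HT2A with [3H]ketanserine. The method followed a previously reported procedure. Ki values are reported as mean ± SEM.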

[4] = target: T1, 5-hydroxytryptamine receptor 1A (Rattus norvegicus, UniProt P19327); assay: Displacement of [3H]8-OH-DPAT from rat cerebral cortex 5-HT1A receptor after 30 mins by liquid scintillation counting; format: tissue-based; summary of the method: as §1
T1 sequence (P19327 whole entry): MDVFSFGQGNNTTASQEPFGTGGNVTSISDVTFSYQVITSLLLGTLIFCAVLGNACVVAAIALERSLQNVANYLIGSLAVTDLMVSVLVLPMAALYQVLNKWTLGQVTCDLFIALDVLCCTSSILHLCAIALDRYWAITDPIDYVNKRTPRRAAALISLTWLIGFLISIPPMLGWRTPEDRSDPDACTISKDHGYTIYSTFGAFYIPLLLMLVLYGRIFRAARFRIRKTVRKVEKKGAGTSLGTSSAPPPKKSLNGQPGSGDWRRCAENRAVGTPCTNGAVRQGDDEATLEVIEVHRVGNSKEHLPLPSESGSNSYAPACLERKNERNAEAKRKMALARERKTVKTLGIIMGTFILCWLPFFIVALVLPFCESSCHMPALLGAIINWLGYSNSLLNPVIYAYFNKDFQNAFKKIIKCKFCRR

Mus musculus [5] = assay: Toxicity in Kunming mouse assessed as locomotor activity at 100 mg/kg, po measured for 10 mins (reference value: 1165 +/- 263 cm); format: organism-based; design: dose 100 mg/kg, route oral; settings: in vivo
Summary of the method: (§2)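 Mice were given test compound orally, with a vehicle-treated group as control. Locomotor activity was recorded for 10 min and reported as distance travelled (cm). Values are mean ± SEM, n = 10 per group. The test was used to rule out false positives in the swim and tail-suspension tests.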

Mus musculus [6] = assay: Toxicity in Kunming mouse assessed as locomotor activity at 40 mg/kg, po measured for 10 mins (reference value: 1165 +/- 263 cm); format: organism-based; design: dose 40 mg/kg, route oral; settings: in vivo; summary of the method: as §2
Mus musculus [7] = assay: Toxicity in Kunming mouse assessed as locomotor activity at 10 mg/kg, po measured for 10 mins (reference value: 1165 +/- 263 cm); format: organism-based; design: dose 10 mg/kg, route oral; settings: in vivo; summary of the method: as §2
Mus musculus [8] = assay: Antidepressant activity in po dosed Kunming mouse assessed as decrease in immobility time by forced swimming test; format: functional

5-hydroxytryptamine receptor 2A, sequence (P14842 whole entry): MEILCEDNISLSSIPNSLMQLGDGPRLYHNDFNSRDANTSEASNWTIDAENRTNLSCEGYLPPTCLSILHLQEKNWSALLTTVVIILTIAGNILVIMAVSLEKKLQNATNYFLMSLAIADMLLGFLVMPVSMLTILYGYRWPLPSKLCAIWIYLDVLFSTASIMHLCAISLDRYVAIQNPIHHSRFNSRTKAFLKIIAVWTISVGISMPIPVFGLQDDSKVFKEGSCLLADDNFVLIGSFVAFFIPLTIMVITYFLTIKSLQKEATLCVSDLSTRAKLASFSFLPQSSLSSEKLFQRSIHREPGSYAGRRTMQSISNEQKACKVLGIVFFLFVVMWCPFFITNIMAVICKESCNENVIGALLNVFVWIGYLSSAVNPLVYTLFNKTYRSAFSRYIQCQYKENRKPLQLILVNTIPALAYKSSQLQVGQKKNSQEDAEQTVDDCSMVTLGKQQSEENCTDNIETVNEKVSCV

| Ki [3] | Ki [4] | Compound | antidepressant activity (active/inactive) (Mus musculus [1]) | Decrease in immobility time (Mus musculus [2]) | Activity (Mus musculus [5]) | Activity (Mus musculus [6]) | Activity (Mus musculus [7]) | ED50 (Mus musculus [8]) |
| --- | --- | --- | --- | --- | --- | --- | --- | --- |
| 0.148 µM | 0.131 µM | c1ccc(C2Oc3ccccc3OC2COCCCCCN2CCC(c3nc4ccccc4s3)CC2)cc1 (stereo not given) |  |  |  |  |  |  |
| 0.00071 µM | 0.017 µM | c1ccc(C2Oc3ccccc3OC2COCCCCN2CCC(c3nc4ccccc4o3)CC2)cc1 (stereo not given) | Active | Active | 1150 cm | 1114 cm | 1180 cm | 39 mg/kg |
| 0.028 µM | 0.092 µM | c1ccc2c(c1)OCC(COCCCN1CCC(c3nc4ccccc4s3)CC1)O2 (stereo not given) |  |  |  |  |  |  |
| 0.088 µM | 0.084 µM | O=C(NCCCN1CCC(c2nc3ccccc3o2)CC1)C1COc2ccccc2O1 (stereo not given) | Active | Active |  |  |  |  |
| 0.024 µM | 0.031 µM | c1ccc(C2Oc3ccccc3OC2COCCCCN2CCC(c3nc4ccccc4s3)CC2)cc1 (stereo not given) | Active | Active |  |  |  |  |
| 0.03 µM | 0.12 µM | c1ccc2c(c1)OCC(COCCCN1CCC(c3nc4ccccc4o3)CC1)O2 (stereo not given) |  |  |  |  |  |  |

The next lines start with the molecule.

| Compound | Ki [3] | Ki [4] | antidepressant activity (active/inactive) (Mus musculus [1]) | Decrease in immobility time (Mus musculus [2]) | Activity (Mus musculus [5]) | Activity (Mus musculus [6]) | Activity (Mus musculus [7]) | ED50 (Mus musculus [8]) |
| --- | --- | --- | --- | --- | --- | --- | --- | --- |
| O=C(NCCCN1CCC(c2nc3ccccc3s2)CC1)C1COc2ccccc2O1 (stereo not given) | 0.09 µM | 0.085 µM | Active | Active |  |  |  |  |
| O=C(NCCN1CCC(c2nc3ccccc3o2)CC1)C1COc2ccccc2O1 (stereo not given) | 0.087 µM | 0.076 µM |  |  |  |  |  |  |
| c1ccc(C2Oc3ccccc3OC2COCCCN2CCC(c3nc4ccccc4o3)CC2)cc1 (stereo not given) | 0.0041 µM | 0.051 µM | Active | Active |  |  |  |  |
| CC1Oc2ccccc2OC1COCCCN1CCC(c2nc3ccccc3o2)CC1 (stereo not given) | 0.0082 µM | 0.152 µM |  |  |  |  |  |  |
| O=C(NCCN1CCC(c2nc3ccccc3s2)CC1)C1COc2ccccc2O1 (stereo not given) | 0.113 µM | 0.094 µM |  |  |  |  |  |  |
| c1ccc(C2Oc3ccccc3OC2COCCCN2CCC(c3nc4ccccc4s3)CC2)cc1 (stereo not given) | 0.019 µM | 0.134 µM | Active | Active |  |  |  |  |
| CC1Oc2ccccc2OC1COCCCN1CCC(c2nc3ccccc3s2)CC1 (stereo not given) | 0.131 µM | 0.103 µM |  |  |  |  |  |  |
| c1ccc(C2Oc3ccccc3OC2COCCCCCN2CCC(c3nc4ccccc4o3)CC2)cc1 (stereo not given) | 0.00074 µM | 0.106 µM |  |  |  |  |  |  |
| CN(C)CCCN1c2ccccc2CCc2ccccc21 [IMIPRAMINE] |  |  |  |  |  |  | 1248 cm |  |

— ChEMBL document CHEMBL3232997, “Synthesis and biological evaluation of a series of benzoxazole/benzothiazole-containing 2,3-dihydrobenzo[b][1,4]dioxine derivatives as potential antidepressants” (Bioorg Med Chem Lett, 2014)
